Like-named read-outs stand apart in the source and are kept apart here.
System: patients with relapsed/refractory lymphoma
Type: in vivo, human
Details: for Drug-related grade ⩾3 AE: Renal failure: includes renal failure acute; for Drug-related AE: PN NEC: peripheral neuropathy, high-level term
Summary of the method: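 Open-label phase 1 in patients with relapsed/refractory lymphoma after ⩾2 prior therapies. Dosing started at one patient per level with doubling from 0.125 to 1.0 mg/m2, then followed a 3+3 schema up to 3.11 mg/m2. DLTs were assessed in cycle 1, and AEs were graded by NCI-CTCAE v3.0.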

CC(C)C[C@H](NC(=O)CNC(=O)c1cc(Cl)ccc1Cl)B(O)O [ixazomib]
Drug-related AE: Paresthesia (dose 1.76 mg/m^2 (n=7)): 0 n
Drug-related AE: Peripheral edema (dose 1.76 mg/m^2 (n=7)): 1 n
Drug-related AE: Pyrexia (dose 1.76 mg/m^2 (n=7)): 3 n
Drug-related AE: Thrombocytopenia (dose 1.76 mg/m^2 (n=7)): 2 n
Drug-related AE: Vomiting (dose 1.76 mg/m^2 (n=7)): 4 n
Drug-related grade ⩾3 AE: Any grade ⩾3 AE (dose 1.76 mg/m^2 (n=7)): 3 n
Drug-related grade ⩾3 AE: Dehydration (dose 1.76 mg/m^2 (n=7)): 0 n
Drug-related grade ⩾3 AE: Diarrhea (dose 1.76 mg/m^2 (n=7)): 0 n
Drug-related grade ⩾3 AE: Lymphopenia (dose 1.76 mg/m^2 (n=7)): 0 n
Drug-related grade ⩾3 AE: Neutropenia (dose 1.76 mg/m^2 (n=7)): 1 n
Drug-related grade ⩾3 AE: Thrombocytopenia (dose 1.76 mg/m^2 (n=7)): 1 n
Drug-related AE: Abdominal pain (dose 2.34 mg/m^2 (n=10)): 2 n
Drug-related AE: Any AE (dose 2.34 mg/m^2 (n=10)): 10 n
Drug-related AE: Arthralgia (dose 2.34 mg/m^2 (n=10)): 1 n
Drug-related AE: Chills (dose 2.34 mg/m^2 (n=10)): 1 n
Drug-related AE: Constipation (dose 2.34 mg/m^2 (n=10)): 0 n
Drug-related AE: Cough (dose 2.34 mg/m^2 (n=10)): 1 n
Drug-related AE: Decreased appetite (dose 2.34 mg/m^2 (n=10)): 0 n
Drug-related AE: Decreased platelet count (dose 2.34 mg/m^2 (n=10)): 0 n
Drug-related AE: Diarrhea (dose 2.34 mg/m^2 (n=10)): 2 n
Drug-related AE: Dysgeusia (dose 2.34 mg/m^2 (n=10)): 1 n
Drug-related AE: Fatigue (dose 2.34 mg/m^2 (n=10)): 2 n
Drug-related AE: Headache (dose 2.34 mg/m^2 (n=10)): 1 n
Drug-related AE: Hypokalemia (dose 2.34 mg/m^2 (n=10)): 0 n
Drug-related AE: Lymphopenia (dose 2.34 mg/m^2 (n=10)): 2 n
Drug-related AE: Nausea (dose 2.34 mg/m^2 (n=10)): 1 n
Drug-related AE: Neutropenia (dose 2.34 mg/m^2 (n=10)): 3 n
Drug-related AE: Oral herpes (dose 2.34 mg/m^2 (n=10)): 1 n
Drug-related AE: Pain in extremity (dose 2.34 mg/m^2 (n=10)): 2 n
Drug-related AE: Paresthesia (dose 2.34 mg/m^2 (n=10)): 1 n
Drug-related AE: Peripheral edema (dose 2.34 mg/m^2 (n=10)): 2 n
Drug-related AE: Pyrexia (dose 2.34 mg/m^2 (n=10)): 2 n
Drug-related AE: Thrombocytopenia (dose 2.34 mg/m^2 (n=10)): 2 n
Drug-related AE: Vomiting (dose 2.34 mg/m^2 (n=10)): 1 n
Drug-related grade ⩾3 AE: Any grade ⩾3 AE (dose 2.34 mg/m^2 (n=10)): 4 n
Drug-related grade ⩾3 AE: Dehydration (dose 2.34 mg/m^2 (n=10)): 0 n
Drug-related grade ⩾3 AE: Diarrhea (dose 2.34 mg/m^2 (n=10)): 0 n
Drug-related grade ⩾3 AE: Lymphopenia (dose 2.34 mg/m^2 (n=10)): 1 n
Drug-related grade ⩾3 AE: Neutropenia (dose 2.34 mg/m^2 (n=10)): 3 n
Drug-related grade ⩾3 AE: Thrombocytopenia (dose 2.34 mg/m^2 (n=10)): 1 n
Drug-related AE: Abdominal pain (dose 3.11 mg/m^2 (n=5)): 2 n
Drug-related AE: Any AE (dose 3.11 mg/m^2 (n=5)): 5 n
Drug-related AE: Arthralgia (dose 3.11 mg/m^2 (n=5)): 2 n
Drug-related AE: Chills (dose 3.11 mg/m^2 (n=5)): 1 n
Drug-related AE: Constipation (dose 3.11 mg/m^2 (n=5)): 3 n
Drug-related AE: Cough (dose 3.11 mg/m^2 (n=5)): 1 n
Drug-related AE: Decreased appetite (dose 3.11 mg/m^2 (n=5)): 3 n
Drug-related AE: Decreased platelet count (dose 3.11 mg/m^2 (n=5)): 2 n
Drug-related AE: Diarrhea (dose 3.11 mg/m^2 (n=5)): 4 n
Drug-related AE: Dysgeusia (dose 3.11 mg/m^2 (n=5)): 0 n
Drug-related AE: Fatigue (dose 3.11 mg/m^2 (n=5)): 2 n
Drug-related AE: Headache (dose 3.11 mg/m^2 (n=5)): 1 n
Drug-related AE: Hypokalemia (dose 3.11 mg/m^2 (n=5)): 2 n
Drug-related AE: Lymphopenia (dose 3.11 mg/m^2 (n=5)): 1 n
Drug-related AE: Nausea (dose 3.11 mg/m^2 (n=5)): 2 n
Drug-related AE: Neutropenia (dose 3.11 mg/m^2 (n=5)): 1 n
Drug-related AE: Oral herpes (dose 3.11 mg/m^2 (n=5)): 1 n
Drug-related AE: Pain in extremity (dose 3.11 mg/m^2 (n=5)): 1 n
Drug-related AE: Paresthesia (dose 3.11 mg/m^2 (n=5)): 0 n
Drug-related AE: Peripheral edema (dose 3.11 mg/m^2 (n=5)): 1 n
Drug-related AE: Pyrexia (dose 3.11 mg/m^2 (n=5)): 0 n
Drug-related AE: Thrombocytopenia (dose 3.11 mg/m^2 (n=5)): 1 n
Drug-related AE: Vomiting (dose 3.11 mg/m^2 (n=5)): 3 n
Drug-related grade ⩾3 AE: Any grade ⩾3 AE (dose 3.11 mg/m^2 (n=5)): 3 n
Drug-related grade ⩾3 AE: Dehydration (dose 3.11 mg/m^2 (n=5)): 2 n
Drug-related grade ⩾3 AE: Diarrhea (dose 3.11 mg/m^2 (n=5)): 3 n
Drug-related grade ⩾3 AE: Lymphopenia (dose 3.11 mg/m^2 (n=5)): 1 n
Drug-related grade ⩾3 AE: Neutropenia (dose 3.11 mg/m^2 (n=5)): 1 n
Drug-related grade ⩾3 AE: Thrombocytopenia (dose 3.11 mg/m^2 (n=5)): 1 n
Drug-related AE: Abdominal pain (dose 0.125–1.0 mg/m^2 (n=4)): 0 n
Drug-related AE: Any AE (dose 0.125–1.0 mg/m^2 (n=4)): 4 n
Drug-related AE: Arthralgia (dose 0.125–1.0 mg/m^2 (n=4)): 0 n
Drug-related AE: Chills (dose 0.125–1.0 mg/m^2 (n=4)): 0 n
Drug-related AE: Constipation (dose 0.125–1.0 mg/m^2 (n=4)): 0 n
Drug-related AE: Cough (dose 0.125–1.0 mg/m^2 (n=4)): 0 n
Drug-related AE: Decreased appetite (dose 0.125–1.0 mg/m^2 (n=4)): 1 n
Drug-related AE: Decreased platelet count (dose 0.125–1.0 mg/m^2 (n=4)): 0 n
Drug-related AE: Diarrhea (dose 0.125–1.0 mg/m^2 (n=4)): 1 n
Drug-related AE: Dysgeusia (dose 0.125–1.0 mg/m^2 (n=4)): 0 n
Drug-related AE: Fatigue (dose 0.125–1.0 mg/m^2 (n=4)): 3 n
Drug-related AE: Headache (dose 0.125–1.0 mg/m^2 (n=4)): 2 n
Drug-related AE: Hypokalemia (dose 0.125–1.0 mg/m^2 (n=4)): 1 n
Drug-related AE: Lymphopenia (dose 0.125–1.0 mg/m^2 (n=4)): 0 n
Drug-related AE: Nausea (dose 0.125–1.0 mg/m^2 (n=4)): 1 n
Drug-related AE: Neutropenia (dose 0.125–1.0 mg/m^2 (n=4)): 0 n
Drug-related AE: Oral herpes (dose 0.125–1.0 mg/m^2 (n=4)): 0 n
Drug-related AE: Pain in extremity (dose 0.125–1.0 mg/m^2 (n=4)): 0 n
Drug-related AE: Paresthesia (dose 0.125–1.0 mg/m^2 (n=4)): 1 n
Drug-related AE: Peripheral edema (dose 0.125–1.0 mg/m^2 (n=4)): 0 n
Drug-related AE: Pyrexia (dose 0.125–1.0 mg/m^2 (n=4)): 0 n
Drug-related AE: Thrombocytopenia (dose 0.125–1.0 mg/m^2 (n=4)): 1 n
Drug-related AE: Vomiting (dose 0.125–1.0 mg/m^2 (n=4)): 0 n
Drug-related grade ⩾3 AE: Any grade ⩾3 AE (dose 0.125–1.0 mg/m^2 (n=4)): 1 n
Drug-related grade ⩾3 AE: Dehydration (dose 0.125–1.0 mg/m^2 (n=4)): 0 n
Drug-related grade ⩾3 AE: Diarrhea (dose 0.125–1.0 mg/m^2 (n=4)): 0 n
Drug-related grade ⩾3 AE: Lymphopenia (dose 0.125–1.0 mg/m^2 (n=4)): 0 n
Drug-related grade ⩾3 AE: Neutropenia (dose 0.125–1.0 mg/m^2 (n=4)): 0 n
Drug-related grade ⩾3 AE: Thrombocytopenia (dose 0.125–1.0 mg/m^2 (n=4)): 0 n
Drug-related peripheral neuropathy (PN), patients (grade 1 or 2, all doses, n=30): 13%
Drug-related grade ⩾3 AE: Renal failure (all doses, Total (n=30)): 2 (7) n (%)
Drug-related grade ⩾3 AE: Renal failure (dose 1.4 mg/m^2 (n=4)): 0 n
Drug-related grade ⩾3 AE: Renal failure (dose 1.76 mg/m^2 (n=7)): 0 n
Drug-related grade ⩾3 AE: Renal failure (dose 2.34 mg/m^2 (n=10)): 0 n
Drug-related grade ⩾3 AE: Renal failure (dose 3.11 mg/m^2 (n=5)): 2 n
Drug-related grade ⩾3 AE: Renal failure (dose 0.125–1.0 mg/m^2 (n=4)): 0 n
Drug-related AE: PN NEC (all doses, Total (n=30)): 4 (13) n (%)
Drug-related AE: PN NEC (dose 1.4 mg/m^2 (n=4)): 0 n
Drug-related AE: PN NEC (dose 1.76 mg/m^2 (n=7)): 2 n
Drug-related AE: PN NEC (dose 2.34 mg/m^2 (n=10)): 0 n
Drug-related AE: PN NEC (dose 3.11 mg/m^2 (n=5)): 1 n
Drug-related AE: PN NEC (dose 0.125–1.0 mg/m^2 (n=4)): 1 n
